# Entries after “also recorded” stand apart in the source; their conditions may differ. Read-outs that look alike come from different tables or passages of the source. Marks after values point to notes of the source that are not given here.
# Key:
# [1] = system: photosensitive epilepsy; conditions: cited from earlier work
# [2] = target: human recombinant GABAA receptor α4β2γ2 (Homo sapiens, UniProt P18507+P48169); test: Two-electrode voltage clamp in Xenopus oocytes, α4β2γ2; format: cell-based; conditions: TEVC; for Potentiation of the GABA (EC20) response on α4β2γ2 receptors: oocytes, Padsevonil 10 and 30 µmol/L, Ro 15-4513 1 µmol/L
# Chain of human recombinant GABAA receptor α4β2γ2 (P48169 36-554): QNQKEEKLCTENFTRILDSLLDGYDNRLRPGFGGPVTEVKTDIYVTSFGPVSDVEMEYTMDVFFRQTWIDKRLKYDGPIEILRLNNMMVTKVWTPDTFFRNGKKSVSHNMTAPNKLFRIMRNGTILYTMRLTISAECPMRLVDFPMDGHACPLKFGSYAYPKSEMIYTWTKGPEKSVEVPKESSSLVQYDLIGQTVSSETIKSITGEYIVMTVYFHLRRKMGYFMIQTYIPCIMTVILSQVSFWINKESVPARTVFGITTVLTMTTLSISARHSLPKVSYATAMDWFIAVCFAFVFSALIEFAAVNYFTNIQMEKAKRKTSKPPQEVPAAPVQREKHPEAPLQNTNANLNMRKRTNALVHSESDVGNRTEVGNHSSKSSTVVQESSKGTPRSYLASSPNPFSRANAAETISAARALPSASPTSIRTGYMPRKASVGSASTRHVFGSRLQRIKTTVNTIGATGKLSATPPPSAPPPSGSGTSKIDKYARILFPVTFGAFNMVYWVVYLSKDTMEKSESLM
# Chain of human recombinant GABAA receptor α4β2γ2 (P47870 25-512 partner limits assumed): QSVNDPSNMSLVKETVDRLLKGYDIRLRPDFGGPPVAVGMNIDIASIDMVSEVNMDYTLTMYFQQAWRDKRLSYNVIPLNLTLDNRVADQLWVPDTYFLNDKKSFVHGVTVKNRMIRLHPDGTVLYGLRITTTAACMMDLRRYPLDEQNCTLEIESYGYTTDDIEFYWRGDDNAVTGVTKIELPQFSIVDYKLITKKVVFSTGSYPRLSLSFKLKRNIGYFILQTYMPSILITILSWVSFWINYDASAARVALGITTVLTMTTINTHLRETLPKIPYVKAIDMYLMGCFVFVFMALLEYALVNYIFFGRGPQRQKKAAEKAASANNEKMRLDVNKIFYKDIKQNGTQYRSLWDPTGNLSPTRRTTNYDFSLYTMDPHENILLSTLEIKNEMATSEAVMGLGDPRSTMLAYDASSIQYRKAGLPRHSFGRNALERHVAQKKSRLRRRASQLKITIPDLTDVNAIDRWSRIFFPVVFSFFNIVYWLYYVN
# Chain of human recombinant GABAA receptor α4β2γ2 (P18507 40-475): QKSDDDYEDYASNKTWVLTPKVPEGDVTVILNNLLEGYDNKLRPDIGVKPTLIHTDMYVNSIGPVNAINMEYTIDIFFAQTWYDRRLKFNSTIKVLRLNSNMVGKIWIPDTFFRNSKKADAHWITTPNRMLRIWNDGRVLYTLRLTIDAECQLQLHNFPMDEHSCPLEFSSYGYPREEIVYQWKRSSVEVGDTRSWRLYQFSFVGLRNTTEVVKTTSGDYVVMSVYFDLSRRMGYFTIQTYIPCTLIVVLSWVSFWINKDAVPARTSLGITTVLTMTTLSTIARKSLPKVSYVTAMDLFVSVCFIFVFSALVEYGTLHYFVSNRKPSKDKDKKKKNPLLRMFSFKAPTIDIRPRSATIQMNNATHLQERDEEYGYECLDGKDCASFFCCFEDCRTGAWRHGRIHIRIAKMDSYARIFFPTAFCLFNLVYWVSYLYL
# Procedure, shortened: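 Human recombinant receptors expressed in Xenopus oocytes; automated two-electrode voltage clamp at −60 mV in frog Ringer (115 mM NaCl, 2.5 mM KCl, 1.8 mM CaCl₂, 10 mM HEPES, pH 7.2). Two 20 s GABA (EC₂₀) control applications 6 min apart; test compound pre-incubated 6 min, then co-applied with GABA for 20 s. Potentiation is I(GABA+drug)/I(GABA); EC50 from sigmoidal nonlinear fit.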
# [3] = target: recombinant human GABAARs (α1β2γ2) (Homo sapiens, UniProt P14867+P18507); format: cell-based; conditions: for Function relative efficacy, normalized toward zolpidem (1 µmol/L): Padsevonil 10 µmol/L; for Cl− currents evoked in the absence of GABA: no GABA, concentrations up to 30 µmol/L
# Chain of recombinant human GABAARs (α1β2γ2) (P14867 28-456): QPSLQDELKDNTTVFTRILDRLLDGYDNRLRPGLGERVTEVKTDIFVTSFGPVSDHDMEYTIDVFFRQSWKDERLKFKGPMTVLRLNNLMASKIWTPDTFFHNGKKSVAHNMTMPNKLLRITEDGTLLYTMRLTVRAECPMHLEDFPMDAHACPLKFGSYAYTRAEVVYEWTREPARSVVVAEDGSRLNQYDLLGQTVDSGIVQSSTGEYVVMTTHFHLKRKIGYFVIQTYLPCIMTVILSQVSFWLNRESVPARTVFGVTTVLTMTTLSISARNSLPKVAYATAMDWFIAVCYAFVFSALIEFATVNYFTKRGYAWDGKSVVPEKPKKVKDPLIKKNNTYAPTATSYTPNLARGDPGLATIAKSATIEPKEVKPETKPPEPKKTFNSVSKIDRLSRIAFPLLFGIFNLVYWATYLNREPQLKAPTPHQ
# Chain of recombinant human GABAARs (α1β2γ2) (P47870 25-512 partner limits assumed): as the sequence (P47870 25-512 partner limits assumed) above
# Chain of recombinant human GABAARs (α1β2γ2) (P18507 40-475): as the sequence (P18507 40-475) above
# [4] = target: human recombinant GABAA receptor α1β2γ2 (Homo sapiens, UniProt P14867+P18507); test: Two-electrode voltage clamp in Xenopus oocytes, α1β2γ2; format: cell-based; conditions: for Function relative efficacy, normalized toward chlordiazepoxide (10 µmol/L): Padsevonil 10 µmol/L, GABA EC20, TEVC, α1β2γ2
# Chain of human recombinant GABAA receptor α1β2γ2 (P14867 28-456): as the sequence (P14867 28-456) above
# Chain of human recombinant GABAA receptor α1β2γ2 (P47870 25-512 partner limits assumed): as the sequence (P47870 25-512 partner limits assumed) above
# Chain of human recombinant GABAA receptor α1β2γ2 (P18507 40-475): as the sequence (P18507 40-475) above
# [5] = target: human recombinant GABAA receptor α2β2γ2 (Homo sapiens, UniProt P18507+P47869); test: Two-electrode voltage clamp in Xenopus oocytes, α2β2γ2; format: cell-based; conditions: for Function relative efficacy, normalized toward chlordiazepoxide (10 µmol/L): Padsevonil 10 µmol/L, GABA EC20, TEVC, α2β2γ2
# Chain of human recombinant GABAA receptor α2β2γ2 (P47869 29-451): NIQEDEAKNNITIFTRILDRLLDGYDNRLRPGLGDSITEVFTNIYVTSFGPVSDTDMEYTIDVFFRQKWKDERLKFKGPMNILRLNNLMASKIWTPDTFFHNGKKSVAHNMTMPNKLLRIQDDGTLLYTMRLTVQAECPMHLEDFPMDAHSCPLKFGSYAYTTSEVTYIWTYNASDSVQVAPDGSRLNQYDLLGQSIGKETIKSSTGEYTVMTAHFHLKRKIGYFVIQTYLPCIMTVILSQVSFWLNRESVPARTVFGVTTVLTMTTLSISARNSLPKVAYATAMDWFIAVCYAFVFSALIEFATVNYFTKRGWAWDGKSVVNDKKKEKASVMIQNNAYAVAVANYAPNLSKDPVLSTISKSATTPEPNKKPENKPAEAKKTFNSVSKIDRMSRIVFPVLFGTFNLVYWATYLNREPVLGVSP
# Chain of human recombinant GABAA receptor α2β2γ2 (P47870 25-512 partner limits assumed): as the sequence (P47870 25-512 partner limits assumed) above
# Chain of human recombinant GABAA receptor α2β2γ2 (P18507 40-475): as the sequence (P18507 40-475) above
# [6] = target: human recombinant GABAA receptor α3β2γ2 (Homo sapiens, UniProt P18507+P34903); test: Two-electrode voltage clamp in Xenopus oocytes, α3β2γ2; format: cell-based; conditions: for Function relative efficacy, normalized toward chlordiazepoxide (10 µmol/L): Padsevonil 10 µmol/L, GABA EC20, TEVC, α3β2γ2
# Chain of human recombinant GABAA receptor α3β2γ2 (P34903 29-492): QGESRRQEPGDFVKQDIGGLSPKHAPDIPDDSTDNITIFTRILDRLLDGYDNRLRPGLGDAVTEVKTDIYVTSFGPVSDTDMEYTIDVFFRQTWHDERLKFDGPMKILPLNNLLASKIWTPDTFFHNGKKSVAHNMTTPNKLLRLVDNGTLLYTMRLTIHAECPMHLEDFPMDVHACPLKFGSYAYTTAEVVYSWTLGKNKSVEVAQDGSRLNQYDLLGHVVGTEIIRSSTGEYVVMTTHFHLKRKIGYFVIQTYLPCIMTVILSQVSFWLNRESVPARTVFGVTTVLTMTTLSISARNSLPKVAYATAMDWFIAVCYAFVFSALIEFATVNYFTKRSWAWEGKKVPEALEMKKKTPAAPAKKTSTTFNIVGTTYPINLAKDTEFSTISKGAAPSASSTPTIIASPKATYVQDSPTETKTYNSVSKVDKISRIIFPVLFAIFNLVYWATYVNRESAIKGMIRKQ
# Chain of human recombinant GABAA receptor α3β2γ2 (P47870 25-512 partner limits assumed): as the sequence (P47870 25-512 partner limits assumed) above
# Chain of human recombinant GABAA receptor α3β2γ2 (P18507 40-475): as the sequence (P18507 40-475) above
# [7] = target: human recombinant GABAA receptor α5β2γ2 (Homo sapiens, UniProt P18507+P31644); test: Two-electrode voltage clamp in Xenopus oocytes, α5β2γ2; format: cell-based; conditions: for Function relative efficacy, normalized toward chlordiazepoxide (10 µmol/L): Padsevonil 10 µmol/L, GABA EC20, TEVC, α5β2γ2
# Chain of human recombinant GABAA receptor α5β2γ2 (P31644 32-462): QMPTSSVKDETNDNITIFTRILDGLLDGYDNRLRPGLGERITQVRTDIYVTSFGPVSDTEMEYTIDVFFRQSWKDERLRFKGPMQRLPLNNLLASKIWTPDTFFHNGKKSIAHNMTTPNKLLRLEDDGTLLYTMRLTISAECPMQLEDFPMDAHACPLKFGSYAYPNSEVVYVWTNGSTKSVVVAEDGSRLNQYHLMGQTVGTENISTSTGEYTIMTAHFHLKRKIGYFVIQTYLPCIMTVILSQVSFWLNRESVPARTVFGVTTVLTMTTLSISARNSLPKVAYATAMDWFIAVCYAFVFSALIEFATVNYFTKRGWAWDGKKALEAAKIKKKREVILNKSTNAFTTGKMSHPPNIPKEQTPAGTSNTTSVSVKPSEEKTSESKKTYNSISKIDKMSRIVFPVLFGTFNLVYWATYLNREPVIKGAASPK
# Chain of human recombinant GABAA receptor α5β2γ2 (P47870 25-512 partner limits assumed): as the sequence (P47870 25-512 partner limits assumed) above
# Chain of human recombinant GABAA receptor α5β2γ2 (P18507 40-475): as the sequence (P18507 40-475) above
# Procedure, shortened: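 Human α5β2γ2 receptors expressed in oocytes. GABA (EC₂₀) was applied twice for 20 s, 6 min apart, as control. Test compound (1 nmol/L–30 µmol/L) was preincubated 6 min, then co-applied with GABA for 20 s. EC₅₀ came from a sigmoidal fit of data normalized to maximal potentiation. Efficacy at 10 µmol/L was normalized to chlordiazepoxide 10 µmol/L. Mean ± SEM, n = 6–26.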
# [8] = system: native GABAARs in cultured rat primary cortical neurons; format: cell-based; conditions: manual patch clamp, rat primary neuronal cultures, GABA at EC20 as printed
# [9] = system: SV2A; conditions: cited from earlier work
# [10] = target: B isoform of SV2 proteins; conditions: cited from earlier work
# [11] = target: C isoform of SV2 proteins; conditions: cited from earlier work
# [12] = target: recombinant GABAARs, benzodiazepine (BZD) binding site; conditions: cited from earlier work
# [13] = system: SV2A; conditions: cited from earlier work; remark: listed apart in the source
# [14] = system: BZD site of GABAARs; conditions: cited from earlier work
# [15] = system: PTZ-induced clonic seizures; conditions: repeated = twice daily for 4 consecutive days; cited from earlier work
# [16] = system: treatment-resistant focal epilepsy; conditions: Phase IIa proof-of-concept trial; cited from earlier work
# [17] = system: Lennox–Gastaut syndrome; conditions: stable dosages over a 3-year period; cited from earlier work
smiles,measurement,setting,value
COCc1c(C(=O)OC(C)C)ncc2[nH]c3ccc(OCc4ccccc4)cc3c12 [Abecarnil],Clinical efficacy / tolerance development,[1],without development of tolerance
"Cc1ccc(-c2nc3ccc(C)cn3c2CC(=O)N(C)C)cc1 [zolpidem, Zolpidem, reference compound]",Potentiation of the GABA (EC20) response on α4β2γ2 receptors,[2],insensitive
"COCc1nn2c(CN3C[C@@H](CC(F)(F)Cl)CC3=O)c(C(F)(F)F)nc2s1 [Padsevonil, (4R)‐4‐(2‐chloro‐2,2‐difluoroethyl)‐1‐{[2‐(methoxymethyl)‐6‐(trifluoromethyl)imidazo[2,1‐b][1,3,4]thiadiazol‐5‐yl]methyl}pyrrolidin‐2‐one]",EC50,[3],138 ± 29 nM
same,Effect on maximal activation of the receptor,"[3]; GABA 30 µmol/L (EC90), data not shown",does not overstimulate the receptor
same,Potentiation of the GABA (agonist) response,"[3]; GABA at EC20 set to 100%, patch clamp, human α1β2γ2 in CHO",167%
same,"Function relative efficacy, normalized toward zolpidem (1 µmol/L)","[3]; GABA EC20, patch clamp, same cell",41 ± 4%
same,"Function relative efficacy, normalized toward zolpidem (1 µmol/L)","[3]; GABA EC20, patch clamp, same cell, listed as padsevonil",41%
same,"Relative efficacy, GABA EC20 response as % of that of zolpidem (1 µmol/L)","[3]; Padsevonil 30 µmol/L, GABA EC20, patch clamp, same cell",35%
same,Cl− currents evoked in the absence of GABA,[3],did not elicit
same,Cl− currents evoked in the absence of GABA,[3]; listed as padsevonil,did not evoke
same,EC50,[4],295 nM
same,"Function relative efficacy, normalized toward chlordiazepoxide (10 µmol/L)",[4],60 ± 6%
same,"Function relative efficacy, normalized toward chlordiazepoxide (10 µmol/L)",[4]; listed as padsevonil,60%
same,Higher potency for receptors with α1 or α5 subunits than for those with α2 or α3 subunits,"[4]; TEVC, oocytes, α1/α5 versus α2/α3",approximately sixfold
same,EC50,[5],1740 ± 258 nM
same,"Function relative efficacy, normalized toward chlordiazepoxide (10 µmol/L)",[5],26 ± 4 (n = 13) ^b %
same,"Function relative efficacy, normalized toward chlordiazepoxide (10 µmol/L)",[5]; listed as padsevonil,26%
same,EC50,[6],2090 ± 227 nM
same,"Function relative efficacy, normalized toward chlordiazepoxide (10 µmol/L)",[6],56 ± 6 (n = 18) ^b %
same,"Function relative efficacy, normalized toward chlordiazepoxide (10 µmol/L)",[6]; listed as padsevonil,56%
same,Potentiation of the GABA (EC20) response on α4β2γ2 receptors,[2],did not potentiate; also recorded: does not activate
same,Potentiation of the GABA (EC20) response on α4β2γ2 receptors,[2]; listed as padsevonil,no activity was observed
same,"Function EC50, potentiation of GABA EC20",[2]; α4β2γ2 in Xenopus oocytes,No potentiation
same,EC50,[7],281 ± 73 nM
same,"Function relative efficacy, normalized toward chlordiazepoxide (10 µmol/L)",[7],41 ± 10 (n = 10) ^b %
same,"Function relative efficacy, normalized toward chlordiazepoxide (10 µmol/L)",[7]; listed as padsevonil,41%
same,"pEC50, potentiation of neuronal GABAAR activity",[8],6.68
same,Dissociation kinetics from SV2A,[9]; compared with LEV and BRV,significantly slower dissociation kinetics
same,Affinity for SV2A relative to LEV,[9]; radioligand displacement,~2000 fold
same,Affinity for SV2A relative to brivaracetam (BRV),[9]; radioligand displacement,approximately 100 fold
same,pKi SV2A,[9]; radioligand displacement,8.5
same,pKi SV2B,[10],7.9
same,pKi SV2C,[11],8.5
same,pKi benzodiazepine (BZD) binding site,[12],6.4
same,SV2A occupancy ED50,"[13]; in vivo, mice",0.2 mg/kg
same,SV2A occupancy at doses highly active in models of drug-resistant epilepsy,[13]; nonclinical studies,> 95%
same,BZD site occupancy ED50,"[14]; in vivo, mice",36 mg/kg
same,Occupancy on GABAARs at doses highly active in models of drug-resistant epilepsy,[14]; nonclinical studies,< 20%
same,Tolerance: increase of PTZ seizure threshold after acute versus repeated dosing,[15],tolerance was not developed
same,Clinical efficacy,[16],robust efficacy
"CCOC(=O)c1ncn2c1CN(C)C(=O)c1cc(N=[N+]=[N-])ccc1-2 [Ro 15‐4513, reference compound]",Potentiation of the GABA (EC20) response on α4β2γ2 receptors,[2],potentiated
CN1C(=O)CC(=O)N(c2ccccc2)c2cc(Cl)ccc21 [Clobazam],Seizure control / tolerance development,[17],sustained seizure control
